Compound activity from PubChem BioAssay.
The full list was thinned out, with hits kept by preference.
XBP1 UPR activ: activators of adaptive XBP1 UPR arm, primary screen, cell-based, CHO-XBP1 luciferase reporter, luminescence, uHTS; IRE1-XBP1 UPR activation; percent of tunicamycin response, DMSO as zero; activation, % at 20 µM; hit rate 0.33% among 330,000; AID 463104, 2010;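 active = versus positive control, 20 µM dose yields 30% or more activation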;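 note: 100% = tunicamycin at 10 µg/mL and 0% = DMSO only wells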
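assay system = CHO-XBP1 luciferase reporter cells | amount = 1000 cells/well | buffer or medium = F12 plus 10% FBS | compound dosing = single point, 20 µM final compound, 1% DMSO | incubation = 16-18 h cell attachment at 37 °C, then 6 h compound exposure | detection = Steady-Glo luminescence read | controls = tunicamycin 10 µg/mL and vehicle-only wells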
CHOP UPR activ: activators of apoptotic CHOP UPR arm, primary screen, cell-based, CHO-CHOP luciferase reporter, luminescence, uHTS; UPR activation; percent of tunicamycin response over DMSO baseline; activation, % at 10 µM; hit rate 0.34% among 330,000; AID 449763, 2010;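 active = at 10 µM dose, activation of 40% or more, normalized to positive control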;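 note: 100% = tunicamycin at 10 µg/mL and 0% = DMSO alone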
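Dosing – one dose, 10 µM in 0.5% DMSO · System – CHO-CHOP cells, stable luciferase reporter of PERK-eIF2a-CHOP signalling · Input – 500 cells/well · Control set – tunicamycin 10 µg/mL final as positive, DMSO-only wells as negative · Timing – 6 h compound treatment, 37 °C · Measure – % activation vs tunicamycin · Technique – luminescence read with Steady-Glo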
VLA-4 inh: inhibition in human VLA-4 binding assay, primary screen, VLA-4 allosteric modulator project, MLPCN library, flow cytometry, VLA-4 expressing cells | inhibition, % (about 7 µM as worked out from the volumes in the protocol) | ligand binding flow cytometry | hit rate 0.2% among 330,000; in the data active = inhibition above about 50%
CHOP inhibitor: inhibitors of CHOP promoter induction, primary screen, cell-based, unfolded protein response, luciferase reporter. CHO-K1 CHOP-promoter luciferase, tunicamycin-induced, 15-18 h. inhibition, % at 10 µM. hit rate 3.8% among 220,000. AID 2732, 2010;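 active = compounds that reduced the stress-induced luciferase reporter signal by more than about 70% of percent inhibition, limit read from the data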;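 note: 0% = tunicamycin plus vehicle and 100% = wells without tunicamycin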
B2AR ag: beta2AR agonists driving receptor internalization, primary screen, cell-based, FAP fluorogen, flow cytometry | Am2.2-beta2AR cells | response, % (no concentration beside the values) | hit rate 0.43% among 340,000;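 active = response above a set limit, near 3 SD of response in nonfluorescent compounds, cut at about 42% in these data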
Target sequence (P07550 whole entry, looked up): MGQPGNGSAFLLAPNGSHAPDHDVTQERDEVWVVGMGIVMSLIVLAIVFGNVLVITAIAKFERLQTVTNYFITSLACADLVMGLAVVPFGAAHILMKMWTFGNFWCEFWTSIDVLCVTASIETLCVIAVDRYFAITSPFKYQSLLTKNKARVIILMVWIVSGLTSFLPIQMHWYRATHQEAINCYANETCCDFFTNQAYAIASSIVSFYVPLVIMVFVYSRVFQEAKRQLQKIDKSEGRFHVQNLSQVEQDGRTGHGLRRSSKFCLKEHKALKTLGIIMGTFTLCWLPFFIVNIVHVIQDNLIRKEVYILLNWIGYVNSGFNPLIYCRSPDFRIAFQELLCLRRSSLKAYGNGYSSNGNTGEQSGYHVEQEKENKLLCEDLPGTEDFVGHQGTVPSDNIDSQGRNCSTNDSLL
VLA-4 allo CP: retest of VLA-4 allosteric modulators, confirmation, cell-based, cherry-picked plates, U937, HUTS-21 LIBS antibody; hit rate 2% among 1,300; U937 cells, HUTS-21 LIBS mAb binding, flow cytometry; LDV ligand present at threefold Kd; inhibition, % at 6.7 µM; AID 2813, 2010; shares compounds with VLA-4 inh; in the data active = inhibition above about 40%;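 note: 0% = ligand without compound and 100% = no ligand background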
* = called active by the depositor; · = not tested or not shown.

SMILES	XBP1 UPR activ	CHOP UPR activ	VLA-4 inh	CHOP inhibitor	B2AR ag	VLA-4 allo CP
CCOCC(O)CNc1ccccc1 (stereo unspecified)	-3	-2	41	-11	-2	14
CC(C)C(NC(=O)c1ccc(F)cc1)C(=O)N1CCC1 (stereo unspecified)	-3	0	9	·	-5	·
Cc1ccc(CN2CCC(n3nccc3NC(=O)CCOc3ccccc3)CC2)cc1C	-4	3	106*	·	7	2
N#CCN=C(c1ccccc1)c1ccccc1	-2	0	0	·	-3	·
CC1CCC(NC(=O)Cn2c(=O)oc3ccccc32)CC1 (stereo unspecified)	-1	1	-15	·	3	0
CN(CCc1ccccc1)C1CCCN(S(=O)(=O)N(C)C)C1 (stereo unspecified)	-4	0	2	·	3	·
COc1cccc(NC(=O)CN(c2ccc(C)cc2)S(=O)(=O)c2c(C)nn(C)c2C)c1	4	2	10	10	11	·
CC#CCN(Cc1ccco1)C(=O)c1ccc(OC2CCN(Cc3ccccn3)CC2)cc1	-3	0	0	·	-12	·
Cc1ccc(S(=O)(=O)N2[C@@H](c3ccc(C(C)(C)C)cc3)C(C(=O)O)=CC[C@H]2c2cccs2)cc1	-1	0	60*	·	-2	2
Sc1nnc(-c2ccc(Cl)cc2)n1Cc1ccccc1	-2	0	21	·	7	·
CCC(C)[C@H]1CNC(=O)C(=O)N1CCCc1cc(OC)c(OC)c(OC)c1 (stereo partly specified)	-2	-2	12	18	-12	10
CCCOc1ccc(N2C(=O)CC(N(Cc3ccc(S(N)(=O)=O)cc3)C(=O)CC)C2=O)cc1 (stereo unspecified)	4	-4	-5	13	19	-5
Cc1ccccc1C(=O)N1CCC(C(=O)Nc2ccc(C(C)C)cc2)CC1	-3	-1	21	·	0	14
CCOC(=O)C1CCCN(C2CC(=O)N(c3ccc(C)c(C)c3)C2=O)C1 (stereo unspecified)	2	-1	-1	27	0	2
CN(/N=C/c1ccc(N(C)C)cc1)C1=NS(=O)(=O)c2ccccc21	3	1	44	·	0	·
Cc1cccc(OCC(=O)Nc2nnc(-c3ccco3)s2)c1	0	-2	-3	35	-3	·
CN1CCN(c2ccccc2NC(=O)c2ccc(OCc3ccccc3)cc2)CC1	1	-1	5	65	7	·
CCOC(=O)C1CCN(C2CC(=O)N(c3ccc(OCC)cc3)C2=O)CC1 (stereo unspecified)	1	1	-11	-18	8	-6
CCCOc1ncnc2c1[nH]c1ccc(C)cc12	-3	4	5	63	·	1
Cc1cc(C)nc(Sc2ccc(C=O)cc2[N+](=O)[O-])n1	-3	-1	1	-15	-2	·
COc1ccc(S(=O)(=O)N2CCCCC2)cc1NC(=O)Cc1sc(C)nc1-c1ccc(F)cc1	-3	-1	-7	·	3	·
O=C(c1cccc(S(=O)(=O)N2CCN(c3ccccc3)CC2)c1)N1CCN(c2ccccc2O)CC1	-6	6	22	·	-10	·
CC[C@@H]1C=C(C(=O)O)[C@H](c2ccc(OC)c(OC)c2)N1S(=O)(=O)c1ccc(C)cc1	-3	1	28	·	-1	1
Brc1ccc2[nH]c3c(c2c1)CCC3	1	1	-5	0	1	·
Nc1nc(/C=C/c2cccnc2)nc(-c2ccccc2O)n1	-1	-1	-3	0	14	·
SMILES	XBP1 UPR activ	CHOP UPR activ	VLA-4 inh	CHOP inhibitor	B2AR ag	VLA-4 allo CP
O=C(COc1ccccc1)Nc1ccccc1C(=O)NCc1ccco1	3	0	58*	-17	5	0
NC(=O)[C@H]1CC2(CC(c3cccc(NC(=O)[C@H]4CCC(=O)N4)c3)=NO2)CN1C(=O)c1ccccc1 (stereo partly specified)	-4	-1	51*	14	-1	6
COc1ccc(S(=O)(=O)NC(C)C(=O)Nc2ccc3c(c2)OCCO3)cc1OC (stereo unspecified)	2	-1	12	·	-1	·
CCCCC[C@@H]1C=C(C(=O)O)[C@H](c2ccc(Br)cc2)N1S(=O)(=O)c1ccc(C)cc1	-1	-1	6	·	4	0
COc1ccc(NC(=O)CSc2nc3ccc(OC)cc3[nH]2)cc1	-2	0	8	-7	3	·
CCN(CC)S(=O)(=O)c1cccc(C(=O)OCC(=O)Nc2ccccc2OC(F)F)c1	0	-1	-1	3	3	0
O=C1CCc2ccc(NC(=O)C3CC3)cc2N1	-1	0	55*	-4	9	-9
C=CCN1C(=O)c2ccccc2Sc2ccc(C(=O)NCC(OC)OC)cc21	-8	-1	11	·	-7	·
COc1cccc(-c2cc(C(=O)N3CCN(Cc4ccc5c(c4)OCO5)CC3)on2)c1	-1	2	55*	·	2	19
Cc1ccccc1NC(=O)Cn1c(=O)oc2ccccc21	-4	-2	16	·	-9	·
CCCCCCOc1ccc(N2C(=O)CC(N3CCC(C(=O)OCC)CC3)C2=O)cc1 (stereo unspecified)	-6	-2	-10	26	-2	-3
Cc1cc(C)c(C)c(S(=O)(=O)N(C)C2CCN(C)CC2)c1C	-1	3	10	·	6	·
CCOc1ncnc2c1[nH]c1ccccc12	0	1	28	22	-3	14
CCN(C[C@H]1N[C@@](Cc2ccccc2)(C(=O)OC)[C@H]2C(=O)N(C)C(=O)[C@@H]12)C(=O)c1ccc(C)cc1	-1	-1	51*	·	10	2
Cc1ccc(S(=O)(=O)N2[C@@H](c3ccc(Cl)cc3)C(C(=O)O)=C[C@H]2CC2CCCC2)cc1	-1	0	28	·	7	-1
Nc1ncnc2c1ncn2[C@@H]1O[C@H](CO)[C@@H](O)[C@@H]1O	-6	-2	-23	·	-8	2
COCCN1C=C2C(=O)C(C)(OC(=O)c3cccs3)C(=O)C=C2C=C1CCCC(=O)OC (stereo unspecified)	-2	-2	50*	6	-4	-6
COc1ccc(-n2nc(C(=O)NCC(=O)NCCCN3CC(C)CC(C)C3)c3ccccc3c2=O)cc1Cl (stereo unspecified)	-3	0	15	·	12	·
N#Cc1ccc(CNC(=O)N2CCOCC2)cc1	·	·	45	·	-2	0
CCOc1ccccc1NC(=O)C1CCCN(S(=O)(=O)c2ccc3c(c2)C(C)(C)C(=O)N3C)C1 (stereo unspecified)	-3	-1	50*	·	-9	0
